Converted amounts (≈) assume the structure as drawn. “Also recorded” adds a separate entry of the source. Where a name gives a salt, the structure may show the parent alone. One block for each molecule: values may come before it. Peptide text beside a SMILES is read from it. * marks the point of attachment. βNA = c1ccc2cc(N*)ccc2c1
Experiments:
B. subtilis 168 = experiment: Membrane damage assessment; format: cell-based, Bacillus subtilis; conditions: 15 min incubation, up to 10-fold MIC, Syto9/propidium iodide
Summary of the method: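 B. subtilis membrane integrity assessed by fluorescence microscopy with Syto9, which stains all cells, and propidium iodide, which enters only compromised cells. […] Stained cells were counted.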

B. subtilis = experiment: MIC determination, broth dilution, B. subtilis; format: cell-based, Bacillus subtilis; conditions: for MIC: Bacillus subtilis
Summary of the method: (§1)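 Bacterial MIC followed NCCLS M07 broth microdilution. Test compound in DMSO (1 μL) added to 50 μL cation-adjusted Mueller Hinton II broth, then ~1 × 10^3 cfu from overnight liquid culture. Incubated at 30–37 °C for 16–20 h. MIC taken as the first well without visible growth. For imaging, 0.7% w/v resazurin (10 μL) added, then 4 h at 37 °C.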

Sfp-PPTase = biological target: T1, Sfp-PPTase (Bacillus subtilis, UniProt P39135); experiment: Rescue-by-dilution reversibility experiment; format: biochemical; conditions: 100-fold dilution from conditions producing 90% inhibition
T1 sequence (P39135 1-224): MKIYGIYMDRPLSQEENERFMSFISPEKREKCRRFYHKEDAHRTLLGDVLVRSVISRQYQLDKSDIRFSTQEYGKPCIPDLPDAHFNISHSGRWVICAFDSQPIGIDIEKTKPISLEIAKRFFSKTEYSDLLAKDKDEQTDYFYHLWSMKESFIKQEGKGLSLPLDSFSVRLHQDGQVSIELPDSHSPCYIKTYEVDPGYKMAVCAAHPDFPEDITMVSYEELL

B. subtilis Sfp-PPTase = biological target: T2, B. subtilis Sfp-PPTase (Bacillus subtilis, UniProt P39135); experiment: Sfp-PPTase qHTS assay; format: biochemical; conditions: for IC50 ± SD: triplicate; for Sfp-PPTase inhibitory activity in words: SAR discussion
T2 sequence (P39135 1-224): T1 sequence (P39135 1-224)

B. subtilis (HM489) = experiment: B. subtilis HM489 antibacterial assay; format: cell-based, Bacillus subtilis; conditions: cellular ATP content, Bac-Titer Glo
HepG2 cells = experiment: HepG2 cytotoxicity counterscreen; format: cell-based, human; conditions: cellular ATP content, CellTiter-Glo, 48 hr
E. coli JW0451 (ΔacrB) = experiment: Broth dilution with efflux-defective E. coli mutant; format: cell-based, Escherichia coli
Summary of the method: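 Broth microdilution: test compound in DMSO (1 μL) added to 50 μL cation-adjusted Mueller Hinton II broth, then ~1 × 10^3 cfu inoculum from overnight culture. Incubated at 30–37 °C for 16–20 h. MIC scored visually as the first well without growth. Efflux-defective ΔacrB strain JW0451 tested alongside wild-type BW25113.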

Candida albicans = experiment: MIC determination, broth dilution, fungi; format: cell-based; conditions: C. albicans ATCC90028 and ATCC96901
Summary of the method: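 Fungal MIC followed NCCLS M27 broth microdilution against fluconazole-sensitive and fluconazole-resistant C. albicans strains. Inoculum was made by suspending 2-day-old colonies in RPMI 1640, ~1 × 10^3 cfu per well, with test compound in DMSO. Incubated at 30–37 °C for 48 h. MIC read visually as the first well without growth.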

P. aeruginosa = experiment: MIC determination, broth dilution, P. aeruginosa; format: cell-based, Pseudomonas aeruginosa; conditions: ATCC9028
Summary of the method: as §1

E. coli = experiment: MIC determination, broth dilution, E. coli; format: cell-based, Escherichia coli; conditions: E. coli K12 and BW25113
Summary of the method: as §1

[1] = Mouse liver microsome stability; format: in vitro ADME
[2] = Compound stability in aqueous media and buffers; format: physicochemical; conditions: pH range 2–9, PBS and HEPES
CYP2D6 = CYP2D6 (Homo sapiens, UniProt P10635); experiment: CYP2D6 inhibition; format: in vitro ADME; conditions: 2D6, 3 μM, substrate dextromethorphan
clinical strains of MRSA = experiment: MIC against clinical strains of S. aureus; format: cell-based, Staphylococcus aureus; conditions: all strains tested
[3] = In vivo PK in male CD1 mice; set-up: species or system mouse
human PPTase = biological target: T3, human PPTase (Homo sapiens, UniProt Q9NRN7); experiment: Gel-based PPTase assay with the human enzyme; format: biochemical; conditions: concentrations up to 125 μM
T3 sequence (Q9NRN7 1-309): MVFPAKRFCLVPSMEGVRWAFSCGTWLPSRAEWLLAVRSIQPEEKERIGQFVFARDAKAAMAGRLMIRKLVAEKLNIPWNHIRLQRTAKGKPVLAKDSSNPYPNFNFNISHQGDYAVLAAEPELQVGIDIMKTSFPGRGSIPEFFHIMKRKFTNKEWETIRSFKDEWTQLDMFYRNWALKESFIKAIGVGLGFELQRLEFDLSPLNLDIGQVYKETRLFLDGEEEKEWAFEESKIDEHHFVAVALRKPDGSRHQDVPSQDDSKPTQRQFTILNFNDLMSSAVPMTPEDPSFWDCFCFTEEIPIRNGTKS

[4] = PAMPA passive permeability; format: in vitro ADME
[5] = test system: S. aureus BK2395 (PFGE USA500); experiment: Mouse model of S. aureus septicemia; format: in vivo; conditions: 55 30 mpk, vancomycin 50 mpk; 4, 24, 48 hours post infection
E. coli BW25113 = experiment: Checkerboard synergy experiment with PAβN; format: cell-based, Escherichia coli; conditions: top concentrations tested
Summary of the method: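 Checkerboard broth dilution in E. coli BW25113 combining test compound with PAβN over concentration grids. Resazurin added (10 μL, 0.7% w/v) and incubated a further 4 h at 37 °C; purple wells scored as no metabolically active bacteria. At each test-compound concentration, the lowest PAβN concentration halting growth was recorded. FIC index was estimated as combined potency relative to the single components.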

[6] = test system: S. aureus and B. subtilis; experiment: Minimum bactericidal concentration determination; format: cell-based

Chain of CYP2D6 (P10635 whole entry): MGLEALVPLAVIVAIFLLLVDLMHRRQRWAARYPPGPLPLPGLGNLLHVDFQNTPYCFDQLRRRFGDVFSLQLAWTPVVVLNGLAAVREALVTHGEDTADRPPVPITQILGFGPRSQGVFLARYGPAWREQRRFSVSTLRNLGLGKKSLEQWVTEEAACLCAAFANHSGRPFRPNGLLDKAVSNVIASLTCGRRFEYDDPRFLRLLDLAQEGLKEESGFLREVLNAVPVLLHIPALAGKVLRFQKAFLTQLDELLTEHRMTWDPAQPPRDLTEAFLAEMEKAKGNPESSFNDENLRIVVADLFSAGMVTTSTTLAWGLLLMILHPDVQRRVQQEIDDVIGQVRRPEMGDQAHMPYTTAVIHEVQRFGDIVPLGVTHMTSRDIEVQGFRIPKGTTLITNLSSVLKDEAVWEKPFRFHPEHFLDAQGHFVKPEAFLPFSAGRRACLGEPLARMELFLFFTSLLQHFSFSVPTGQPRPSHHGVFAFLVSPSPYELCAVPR

SMILES: CCCCCCCCCCCCCCCC[N+](C)(C)C [CTAB, cetyltrimethylammonium bromide]
bacterial cell membrane integrity (B. subtilis 168): rapid compromise of bacterial cell integrity
MIC (B. subtilis): ~2 µg/mL

SMILES: FC(F)(F)c1cccc(N2CCN(C(=S)Nc3cc(C(F)(F)F)ccn3)CC2)c1 [Compound 4]
IC50 ± SD (B. subtilis Sfp-PPTase; Table 1, HTS assay): inactive

SMILES: Cc1cc(C)nc(N/C(=N/C#N)N2CCN(c3cccc(C(F)(F)F)c3)CC2)c1 [Compound 14]
Sfp-PPTase inhibitory activity in words (B. subtilis Sfp-PPTase): complete loss of activity
IC50 ± SD (B. subtilis Sfp-PPTase; Table 1, HTS assay): inactive

SMILES: Cc1cc(C)nc(Nc2nnc(N3CCN(c4cccc(C(F)(F)F)c4)CC3)s2)c1 [Compound 16]
IC50 ± SD (B. subtilis Sfp-PPTase; Table 1, HTS assay): inactive

SMILES: Cc1ccnc(N(C)C(=S)N2CCN(c3cccc(C(F)(F)F)c3)CC2)c1 [Compound 19]
IC50 ± SD (B. subtilis Sfp-PPTase; Table 1, HTS assay): inactive

SMILES: Cc1ccnc(NC(=S)N2CCN(c3ccccc3C(F)(F)F)CC2)c1 [Compound 22, N-(4-Methylpyridin-2-yl)-4-(2-(trifluoromethyl)phenyl)piperazine-1-carbothioamide Trifluoroacetate]
cytotoxicity (HepG2), IC50 (HepG2 cells): inactive

SMILES: Cc1cc(C)nc(NC(=S)N2CCN(c3ccc(Cl)cc3C(F)(F)F)CC2)c1 [Compound 41, 4-(4-Chloro-2-(trifluoromethyl)phenyl)-N-(4,6-dimethylpyridin-2-yl)piperazine-1-carbothioamide Trifluoroacetate]
cytotoxicity (HepG2), IC50 (HepG2 cells): inactive

SMILES: COc1ccnc(NC(=S)N2CCN(c3ncc(C(F)(F)F)cc3Cl)CC2)c1 [Compound 55, 4-(3-Chloro-5-(trifluoromethyl)pyridin-2-yl)-N-(4-methoxypyridin-2-yl)piperazine-1-carbothioamide Trifluoroacetate]
lowest concentration to which the ΔacrB strain is susceptible (E. coli JW0451 (ΔacrB); E. coli JW0451, lesion in acrB locus): 12.5 µg/mL
lowest concentration inhibiting bacterial growth (Figure 4B) (E. coli JW0451 (ΔacrB); legend: disruption of tolC): 12 µM
growth inhibition of fungal organisms (Candida albicans): No growth inhibition
growth inhibition of P. aeruginosa (P. aeruginosa): No growth inhibition
growth inhibition of E. coli (E. coli): No growth inhibition
microsomal stability without NADPH ([1]; absence of NADPH cofactor, 1 h): completely stable
half-life ([1]; mouse, liver microsomes, microsomal stability (T1/2, min), mouse liver microsomes, with NADPH): 49.5 min
degradation in aqueous media, buffers and mouse plasma [2]: no signs of degradation
CYP inh (3 μM) (%) (CYP2D6): 25 (2D6) %
spread of potencies over the panel of clinical isolates (clinical strains of MRSA): ≤ 3 fold
adverse clinical observations ([3]; iv 3 and ip 30 mg/kg, 24 h period): did not result in any adverse clinical observations
time for which exposure exceeds the in vitro antibacterial MIC value ([3]; total drug concentration): over 8 h
inhibition of the human PPTase (human PPTase): no inhibition; also recorded: null activity
bacterial cell membrane integrity (B. subtilis 168): continued cellular viability
PAMPA [4]: 1122 × 10^–6 cm/s
cytotoxicity (HepG2), IC50 (HepG2 cells): inactive
survival in mouse sepsis model [5]: did not increase survival
antibacterial activity of the single compound against BW25113 (E. coli BW25113): neither compound alone was found to possess antibacterial activity
concentration inhibiting the growth of B. subtilis (B. subtilis; broth dilution, resazurin): 1.7 µg/mL
type of antibacterial activity [6]: bactericidal activity

SMILES: Cc1ccnc(NC(=S)N2CCC(Nc3cccc(C(F)(F)F)c3)CC2)c1 [Compound 63, N-(4-Methylpyridin-2-yl)-4-((3-(trifluoromethyl)phenyl)amino)piperidine-1-carbothioamide Trifluoroacetate]
cytotoxicity (HepG2), IC50 (HepG2 cells): inactive

SMILES: Nc1ncnc2c1ncn2[C@@H]1O[C@H](COP(=O)(O)O)[C@@H](OP(=O)(O)O)[C@H]1O [PAP, 3′-phosphoadenosine 5′-monophosphate, reference compound]
inhibition of the human PPTase (human PPTase): observed inhibition
reversibility of inhibition of Sfp (Sfp-PPTase): reversible

SMILES: NC(N)=NCCC[C@H](NC(=O)[C@@H](N)Cc1ccccc1)C(=O)Nc1ccc2ccccc2c1 [PAβN, phenylarginine-β-naphthamide, reference compound] (H-Phe-Arg-βNA)
antibacterial activity of the single compound against BW25113 (E. coli BW25113): neither compound alone was found to possess antibacterial activity

SMILES: CN[C@H](CC(C)C)C(=O)N[C@H]1C(=O)N[C@@H](CC(N)=O)C(=O)N[C@H]2C(=O)N[C@H]3C(=O)N[C@H](C(=O)N[C@H](C(=O)O)c4cc(O)cc(O)c4-c4cc3ccc4O)[C@H](O)c3ccc(c(Cl)c3)Oc3cc2cc(c3O[C@@H]2O[C@H](CO)[C@@H](O)[C@H](O)[C@H]2O[C@H]2C[C@](C)(N)[C@H](O)[C@H](C)O2)Oc2ccc(cc2Cl)[C@H]1O [vancomycin, reference compound]
survival in mouse sepsis model [5]: completely protected animals from morbidity

Second part, led by results:

MIC (B. subtilis): ~2 µg/mL (≈ 6.19 µM)
SMILES: O=C(N[C@H](CO)[C@H](O)c1ccc([N+](=O)[O-])cc1)C(Cl)Cl [Chloramphenicol]
bacterial cell membrane integrity (B. subtilis 168): continued cellular viability

reversibility of inhibition of Sfp (Sfp-PPTase): completely reversible inhibition
SMILES: Cc1ccnc(NC(=S)N2CCN(c3cccc(C(F)(F)F)c3)CC2)c1 [Compound 1, N-(4-Methylpyridin-2-yl)-4-(3-(trifluoromethyl)phenyl)piperazine-1-carbothioamide Trifluoroacetate]

IC50 ± SD (B. subtilis Sfp-PPTase; Table 1, HTS assay): inactive
SMILES: Cc1cccc(NC(=S)N2CCN(c3cccc(C(F)(F)F)c3)CC2)c1 [Compound 5]

IC50 ± SD (B. subtilis Sfp-PPTase; Table 1, HTS assay): inactive
SMILES: FC(F)(F)c1cccc(N2CCN(C(=S)Nc3ccncc3)CC2)c1 [Compound 6]

IC50 ± SD (B. subtilis Sfp-PPTase; Table 1, HTS assay): inactive
Sfp-PPTase IC50 (B. subtilis Sfp-PPTase; Table 4, HTS assay): inactive
SMILES: Cc1ccnc(NC(=O)N2CCN(c3cccc(C(F)(F)F)c3)CC2)c1 [Compound 12, N-(4-Methylpyridin-2-yl)-4-(3-(trifluoromethyl)phenyl)piperazine-1-carboxamide Trifluoroacetate]
B. subtilis (HM489) IC50 (B. subtilis (HM489)): inactive

IC50 ± SD (B. subtilis Sfp-PPTase; Table 1, HTS assay): inactive
SMILES: Cc1ccnc(NC(=N)N2CCN(c3cccc(C(F)(F)F)c3)CC2)c1 [Compound 13]

Sfp-PPTase inhibitory activity in words (B. subtilis Sfp-PPTase): complete loss of activity
IC50 ± SD (B. subtilis Sfp-PPTase; Table 1, HTS assay): inactive
SMILES: Cc1cc(C)nc(NC(=C(C#N)C#N)N2CCN(c3cccc(C(F)(F)F)c3)CC2)c1 [Compound 15]

IC50 ± SD (B. subtilis Sfp-PPTase; Table 1, HTS assay): inactive
SMILES: Cc1ccnc(NC(=S)NC2CCN(c3cccc(C(F)(F)F)c3)CC2)c1 [Compound 20]

Sfp-PPTase inhibitory activity in words (B. subtilis Sfp-PPTase): lost all activity
IC50 ± SD (B. subtilis Sfp-PPTase; Table 3, HTS assay): inactive
SMILES: Cc1ccnc(NC(=S)NCCN(C)c2cccc(C(F)(F)F)c2)c1 [Compound 57]

Sfp-PPTase inhibitory activity in words (B. subtilis Sfp-PPTase): lost all activity
IC50 ± SD (B. subtilis Sfp-PPTase; Table 3, HTS assay): inactive
SMILES: Cc1ccnc(NC(=S)NCCNc2cccc(C(F)(F)F)c2)c1 [Compound 58]

Sfp-PPTase inhibitory activity in words (B. subtilis Sfp-PPTase): all activity is lost
IC50 ± SD (B. subtilis Sfp-PPTase; Table 3, HTS assay): inactive
SMILES: Cc1ccnc(NC(=S)NC2CN(c3cccc(C(F)(F)F)c3)C2)c1 [Compound 59]

inhibition of the human PPTase (human PPTase): observed inhibition
reversibility of inhibition of Sfp (Sfp-PPTase): irreversible inhibitor
SMILES: C/N=c1\nc(-c2ccccc2)n(-c2ccccc2)s1 [SCH-202676, reference compound]

Reference: paper PMC3983359 (Journal of Medicinal Chemistry, 2014)
